Measurements taken from ChEMBL document CHEMBL2177000, “Pharmacokinetic optimization of class-selective histone deacetylase inhibitors and identification of associated candidate predictive biomarkers of hepatocellular carcinoma tumor response” (J Med Chem, 2012).

How the values were obtained:
[1] = Oral bioavailability in Sprague-Dawley rat at 10 mg/kg by LC-MS/MS method; assay type: ADME, organism-based; conditions: in vivo
Procedure, shortened: (§1)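 Single-dose PK: iv bolus 2 mg/kg in 5% DMSO/40% PEG400/55% saline and/or oral gavage 10 mg/kg as 0.445% microcrystalline cellulose microsuspension; BALB/C nude mice (15−20 g, N = 16 per arm) or male Sprague−Dawley rats (250 ± 20 g, N = 3). Blood at eight (po) or nine (iv) time points into sodium heparin, plasma by LC-MS/MS, noncompartmental analysis.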

[2] = Volume of distribution at steady state in Sprague-Dawley rat at 10 mg/kg, po or 2 mg/kg, iv by LC-MS/MS method; assay type: ADME, organism-based; conditions: in vivo, read-out: Vdss; procedure, shortened: as §1
[3] = Clearance in Sprague-Dawley rat at 10 mg/kg, po or 2 mg/kg, iv by LC-MS/MS method; assay type: ADME, organism-based; conditions: in vivo
Procedure, shortened: (§2)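 Male Sprague−Dawley rats (250 ± 20 g; N = 3); iv bolus 2 mg/kg in 5% DMSO/40% PEG400/55% saline and/or gavage 10 mg/kg in 0.445% microcrystalline cellulose microsuspension; plasma from heparinized blood at eight (po) or nine (iv) time points, LC-MS/MS, noncompartmental analysis.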

[4] = AUC in Sprague-Dawley rat at 10 mg/kg, po or 2 mg/kg, iv by LC-MS/MS method; assay type: ADME, organism-based; conditions: plasma; procedure, shortened: as §2
[5] = Cmax in Sprague-Dawley rat at 10 mg/kg, po or 2 mg/kg, iv by LC-MS/MS method; assay type: ADME, organism-based; conditions: in vivo; procedure, shortened: as §2
[6] = Tmax in Sprague-Dawley rat at 10 mg/kg, po or 2 mg/kg, iv by LC-MS/MS method; assay type: ADME, organism-based; conditions: in vivo; procedure, shortened: as §1
[7] = Clearance in mouse liver microsomes at 1 uM incubated for 10 mins by LC-MS/MS method; assay type: ADME, Microsome
Procedure, shortened: (§3)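 Liver microsomes (human or mouse, 0.5 mg/mL) in 100 mM potassium phosphate pH 7.4 with 1 μM compound, prewarmed 10 min at 37 °C, started with NADPH (10 mM); stopped at 0, 3, 6, 9, 15, 30 min with ice-cold methanol containing tolbutamide internal standard; LC-MS/MS. Hepatic clearance (mL/min/kg) calculated from intrinsic clearance.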

[8] = Clearance in human liver microsomes at 1 uM incubated for 10 mins by LC-MS/MS method; assay type: ADME, Microsome; procedure, shortened: as §3
[9] = molecular target: Histone deacetylase (Homo sapiens) (UniProt Q13547+O15379+Q9UBN7+Q92769+Q9UQL6+Q8WUI4+Q9BY41+Q96DB2+P56524+Q9UKV0+Q969S8); assay: Inhibition of Class 1 histone deacetylase in human HeLa cells assessed as induction in p21 protein expression at 3 uM incubated for 16 hrs by luciferase reporter gene assay relative to HDAC inhibitor entinostat; assay type: cell-based; set-up: scale not given: the % may be the effect or the level left
Mus musculus [10] = assay: Oral bioavailability in BALB/C mouse at 10 mg/kg by LC-MS/MS method; assay type: ADME, organism-based; conditions: in vivo
Procedure, shortened: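 Bioavailability from single-dose iv (2 mg/kg, 5% DMSO/40% PEG400/55% saline) and oral gavage (10 mg/kg, 0.445% microcrystalline cellulose microsuspension) studies in BALB/C nude mice (N = 16 per arm); plasma at eight (po) or nine (iv) time points, LC-MS/MS, noncompartmental analysis.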

[11] = Clearance in BALB/C mouse at 10 mg/kg, po or 2 mg/kg, iv by LC-MS/MS method; assay type: ADME, organism-based; conditions: in vivo
Procedure, shortened: (§4)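 Female-unspecified BALB/C nude mice (15−20 g, N = 16 per arm); iv bolus 2 mg/kg in 5% DMSO/40% PEG400/55% saline and/or oral gavage 10 mg/kg as 0.445% microcrystalline cellulose microsuspension. Blood sampled at nine (iv) or eight (po) time points into sodium heparin tubes; plasma by LC-MS/MS; noncompartmental analysis.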

Mus musculus [12] = assay: AUC in BALB/C mouse at 10 mg/kg, po or 2 mg/kg, iv by LC-MS/MS method; assay type: ADME, organism-based, Plasma; conditions: in vivo; procedure, shortened: as §4
Mus musculus [13] = assay: Half life in BALB/C mouse at 10 mg/kg, po or 2 mg/kg, iv by LC-MS/MS method; assay type: ADME, organism-based; conditions: in vivo; procedure, shortened: as §4
Mus musculus [14] = assay: Cmax in BALB/C mouse at 10 mg/kg, po or 2 mg/kg, iv by LC-MS/MS method; assay type: ADME, organism-based; conditions: in vivo; procedure, shortened: as §4
Mus musculus [15] = assay: Tmax in BALB/C mouse at 10 mg/kg, po or 2 mg/kg, iv by LC-MS/MS method; assay type: ADME, organism-based; conditions: in vivo; procedure, shortened: as §1

bioavailability [1] [%]	Vd [2] [L]	clearance [3] [mL/min/kg]	AUC [4] [ng·h/mL]	Cmax [5] [ng/mL]	Tmax [6] [h]	CLhep predicted at 1 µM [7] [mL/min/kg]	CLhep predicted at 1 µM [8] [mL/min/kg]	Activity [9] [%]	F (Mus musculus [10]) [%]	clearance [11] [mL/min/kg]	AUC (Mus musculus [12]) [ng·h/mL]	t1/2 (Mus musculus [13]) [h]	Cmax (Mus musculus [14]) [ng/mL]	Tmax (Mus musculus [15]) [h]	SMILES
9	19	120	116	33	4	41	12	> 300	–	–	–	–	–	–	CN1C[C@H](C(=O)Nc2ccc(Cl)cc2)[C@@H](c2ccc(/C=C/C(=O)Nc3ccccc3N)nn2)C1 (racemic)
–	–	–	–	–	–	35	5	–	75	39	2946	14	324	1	CN1C[C@H](C(=O)Nc2ccc(Cl)cc2)[C@@H](c2ccc(/C=C/C(=O)Nc3ccccc3N)cc2)C1 (racemic)
